Reference: ChEMBL document CHEMBL4368872, “Synthesis and anticonvulsant activity of phenoxyacetyl derivatives of amines, including aminoalkanols and amino acids” (Medchemcomm, 2018)
Active and inactive are the calls of the source. No cut-off for these calls is given here.

Columns and labels:
[1] = test system: Mus musculus; assay: Anticonvulsant activity in CF-1 mouse model of maximal electroshock-induced seizure assessed as suppression of tonic hind limb extension at 30 mg/kg, ip measured at 0.5 hrs post dose; format: functional, organism-based
How it was run: (§1)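 Mice dosed i.p. and given maximal electroshock at 50 mA. Read-out is protection, reported as number protected / number tested at 0.25, 0.5, 1 and 4 h after dosing.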

[2] = test system: Mus musculus; assay: Anticonvulsant activity in CF-1 mouse model of subcutaneous pentylenetetrazole-induced seizure assessed as reduction in convulsions at 300 mg/kg, ip measured at 4 hrs post dose; format: functional, organism-based
How it was run: (§2)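 Mice dosed i.p., then given pentylenetetrazole 85 mg/kg in 0.9% NaCl s.c. into the posterior midline of the neck. Seizures watched for at least 30 min. Scored as protected / tested at 0.5 and 4 h.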

[3] = Neurotoxicity in Sprague-Dawley rat at 30 mg/kg, po measured after 0.5 hrs by rotarod test; format: toxicity, organism-based; conditions: in vivo
How it was run: (§3)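 Rat neurotoxicity after i.p. or p.o. dosing was scored as animals impaired / animals tested at each time point. For p.o. dosing, TD50 was obtained by probit analysis.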

[4] = Neurotoxicity in Sprague-Dawley rat at 30 mg/kg, po measured after 4 hrs by rotarod test; format: toxicity, organism-based; conditions: in vivo; how it was run: as §3
[5] = Neurotoxicity in CF-1 mouse at 30 mg/kg, ip measured after 0.5 hrs by rotarod test; format: toxicity, organism-based; conditions: in vivo
How it was run: (§4)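 Mice dosed i.p. were placed on a 1 in. knurled rod turning at 6 rpm. Toxicity was scored as failure to keep balance for at least 1 min, i.e. falling off three or more times. Results are reported as animals showing toxicity / animals tested at each time point.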

[6] = Neurotoxicity in Sprague-Dawley rat at 30 mg/kg, po measured after 1 hr by rotarod test; format: toxicity, organism-based; conditions: in vivo; how it was run: as §3
[7] = test system: Rattus norvegicus; assay: Anticonvulsant activity in Sprague-Dawley rat model of maximal electroshock-induced seizure assessed as suppression of tonic hind limb extension at 30 mg/kg, po measured at 1 hr post dose; format: functional, organism-based
How it was run: (§5)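 Rats given 30 mg/kg p.o. and tested by maximal electroshock at 150 mA. Scored as number protected / number tested (4 per group) at 0.25, 0.5, 1, 2 and 4 h after dosing.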

[8] = test system: Mus musculus; assay: Anticonvulsant activity in CF-1 mouse model of subcutaneous pentylenetetrazole-induced seizure assessed as reduction in convulsions at 100 mg/kg, ip measured at 0.5 hrs post dose; format: functional, organism-based; how it was run: as §2
[9] = test system: Mus musculus; assay: Anticonvulsant activity in CF-1 mouse model of subcutaneous pentylenetetrazole-induced seizure assessed as reduction in convulsions at 30 mg/kg, ip measured at 4 hrs post dose; format: functional, organism-based; how it was run: as §2
[10] = test system: Mus musculus; assay: Anticonvulsant activity in CF-1 mouse model of subcutaneous pentylenetetrazole-induced seizure assessed as reduction in convulsions at 30 mg/kg, ip measured at 0.5 hrs post dose; format: functional, organism-based; how it was run: as §2
[11] = Neurotoxicity in CF-1 mouse at 100 mg/kg, ip measured after 4 hrs by rotarod test; format: toxicity, organism-based; conditions: in vivo; how it was run: as §4
[12] = test system: Rattus norvegicus; assay: Anticonvulsant activity in Sprague-Dawley rat model of maximal electroshock-induced seizure assessed as suppression of tonic hind limb extension at 30 mg/kg, po measured at 2 hrs post dose; format: functional, organism-based; how it was run: as §5
[13] = Neurotoxicity in CF-1 mouse at 300 mg/kg, ip measured after 4 hrs by rotarod test; format: toxicity, organism-based; conditions: in vivo; how it was run: as §4
[14] = Neurotoxicity in Sprague-Dawley rat at 30 mg/kg, po measured after 0.25 hrs by rotarod test; format: toxicity, organism-based; conditions: in vivo; how it was run: as §3
[15] = Neurotoxicity in CF-1 mouse at 30 mg/kg, ip measured after 4 hrs by rotarod test; format: toxicity, organism-based; conditions: in vivo; how it was run: as §4
[16] = test system: Mus musculus; assay: Anticonvulsant activity in CF-1 mouse model of subcutaneous pentylenetetrazole-induced seizure assessed as reduction in convulsions at 100 mg/kg, ip measured at 4 hrs post dose; format: functional, organism-based; how it was run: as §2
[17] = Neurotoxicity in Sprague-Dawley rat at 30 mg/kg, po measured after 2 hrs by rotarod test; format: toxicity, organism-based; conditions: in vivo; how it was run: as §3
[18] = test system: Mus musculus; assay: Anticonvulsant activity in CF-1 mouse model of maximal electroshock-induced seizure assessed as suppression of tonic hind limb extension at 300 mg/kg, ip measured at 4 hrs post dose; format: functional, organism-based; how it was run: as §1
[19] = test system: Mus musculus; assay: Anticonvulsant activity in CF-1 mouse model of maximal electroshock-induced seizure assessed as suppression of tonic hind limb extension at 100 mg/kg, ip measured at 4 hrs post dose; format: functional, organism-based; how it was run: as §1
[20] = test system: Mus musculus; assay: Anticonvulsant activity in CF-1 mouse model of maximal electroshock-induced seizure assessed as suppression of tonic hind limb extension at 300 mg/kg, ip measured at 0.5 hrs post dose; format: functional, organism-based; how it was run: as §1
[21] = test system: Mus musculus; assay: Anticonvulsant activity in CF-1 mouse model of subcutaneous pentylenetetrazole-induced seizure assessed as reduction in convulsions at 300 mg/kg, ip measured at 0.5 hrs post dose; format: functional, organism-based; how it was run: as §2
[22] = Neurotoxicity in CF-1 mouse at 300 mg/kg, ip measured after 0.5 hrs by rotarod test; format: toxicity, organism-based; conditions: in vivo; how it was run: as §4
[23] = test system: Rattus norvegicus; assay: Anticonvulsant activity in Sprague-Dawley rat model of maximal electroshock-induced seizure assessed as suppression of tonic hind limb extension at 30 mg/kg, po measured at 4 hrs post dose; format: functional, organism-based; how it was run: as §5
[24] = test system: Mus musculus; assay: Anticonvulsant activity in CF-1 mouse model of maximal electroshock-induced seizure assessed as suppression of tonic hind limb extension at 30 mg/kg, ip measured at 4 hrs post dose; format: functional, organism-based; how it was run: as §1
[25] = test system: Salmonella typhimurium; assay: Antimutagenic activity against Salmonella typhimurium TA100 assessed as inhibition of NaN3-induced mutation at 500 ug/plate preincubated for 30 mins followed by top agar addition and measured after 48 hrs in presence of liver S9 fraction by Ames test relative to control; format: organism-based; conditions: salmonella enterica subsp. enterica serovar typhimurium, s9, 48 h
[26] = test system: Salmonella typhimurium; assay: Antimutagenic activity against Salmonella typhimurium TA100 assessed as inhibition of NaN3-induced mutation at 250 ug/plate preincubated for 30 mins followed by top agar addition and measured after 48 hrs in presence of liver S9 fraction by Ames test relative to control; format: organism-based; conditions: salmonella enterica subsp. enterica serovar typhimurium, s9, 48 h
[27] = Mutagenicity in Salmonella typhimurium TA100 assessed as mutagenicity index at 50 to 500 ug/plate preincubated for 30 mins followed by top agar addition and measured after 48 hrs in absence of liver S9 fraction by Ames test; format: toxicity; conditions: salmonella enterica subsp. enterica serovar typhimurium, s9, 48 h
How it was run: (§6)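 Ames plate incorporation in S. typhimurium TA100 or TA1535, with or without S9. Overnight culture, compound in DMSO (50–500 µg per plate) and buffer or S9 mix preincubated 30 min at 37 °C, then top agar on glucose minimal agar. Incubated 48 h at 37 °C, revertants counted in triplicate. Vehicle negative control; NaN3 (−S9) and 2AA (+S9) positive controls. MI = revertants with compound / negative-control revertants; MI ≥ 2 with dose-response counts as positive.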

[28] = test system: Salmonella typhimurium; assay: Antimutagenic activity against Salmonella typhimurium TA100 assessed as inhibition of NaN3-induced mutation at 50 ug/plate preincubated for 30 mins followed by top agar addition and measured after 48 hrs in presence of liver S9 fraction by Ames test relative to control; format: organism-based; conditions: salmonella enterica subsp. enterica serovar typhimurium, s9, 48 h
[29] = test system: Mus musculus; assay: Anticonvulsant activity in CF-1 mouse model of maximal electroshock-induced seizure assessed as suppression of tonic hind limb extension at 100 mg/kg, ip measured at 0.5 hrs post dose; format: functional, organism-based; how it was run: as §1
[30] = test system: Salmonella typhimurium; assay: Antimutagenic activity against Salmonella typhimurium TA100 assessed as inhibition of NaN3-induced mutation at 100 ug/plate preincubated for 30 mins followed by top agar addition and measured after 48 hrs in presence of liver S9 fraction by Ames test relative to control; format: organism-based; conditions: salmonella enterica subsp. enterica serovar typhimurium, s9, 48 h
[31] = Mutagenicity in Salmonella typhimurium TA1535 assessed as mutagenicity index at 50 to 500 ug/plate preincubated for 30 mins followed by top agar addition and measured after 48 hrs in presence of liver S9 fraction by Ames test; format: toxicity, subcellular; conditions: salmonella enterica subsp. enterica serovar typhimurium, s9, 48 h; how it was run: as §6
[32] = test system: Mus musculus; assay: Anticonvulsant activity in CF-1 mouse model of maximal electroshock-induced seizure assessed as suppression of tonic hind limb extension at 100 mg/kg, ip measured at 1 hr post dose; format: functional, organism-based; how it was run: as §1
[33] = test system: Salmonella typhimurium; assay: Antimutagenic activity against Salmonella typhimurium TA1535 assessed as inhibition of NaN3-induced mutation at 250 ug/plate preincubated for 30 mins followed by top agar addition and measured after 48 hrs in presence of liver S9 fraction by Ames test relative to control; format: organism-based; conditions: salmonella enterica subsp. enterica serovar typhimurium, s9, 48 h
[34] = Neurotoxicity in CF-1 mouse at 100 mg/kg, ip measured after 1 hr by rotarod test; format: toxicity, organism-based; conditions: in vivo; how it was run: as §4
[35] = Mutagenicity in Salmonella typhimurium TA100 assessed as mutagenicity index at 50 to 500 ug/plate preincubated for 30 mins followed by top agar addition and measured after 48 hrs in presence of liver S9 fraction by Ames test; format: toxicity, subcellular; conditions: salmonella enterica subsp. enterica serovar typhimurium, s9, 48 h; how it was run: as §6
[36] = test system: Salmonella typhimurium; assay: Antimutagenic activity against Salmonella typhimurium TA1535 assessed as inhibition of NaN3-induced mutation at 500 ug/plate preincubated for 30 mins followed by top agar addition and measured after 48 hrs in presence of liver S9 fraction by Ames test relative to control; format: organism-based; conditions: salmonella enterica subsp. enterica serovar typhimurium, s9, 48 h
[37] = test system: Salmonella typhimurium; assay: Antimutagenic activity against Salmonella typhimurium TA1535 assessed as inhibition of NaN3-induced mutation at 100 ug/plate preincubated for 30 mins followed by top agar addition and measured after 48 hrs in presence of liver S9 fraction by Ames test relative to control; format: organism-based; conditions: salmonella enterica subsp. enterica serovar typhimurium, s9, 48 h
[38] = Neurotoxicity in CF-1 mouse at 100 mg/kg, ip measured after 0.5 hrs by rotarod test; format: toxicity, organism-based; conditions: in vivo; how it was run: as §4
[39] = Mutagenicity in Salmonella typhimurium TA1535 assessed as mutagenicity index at 50 to 500 ug/plate preincubated for 30 mins followed by top agar addition and measured after 48 hrs in absence of liver S9 fraction by Ames test; format: toxicity; conditions: salmonella enterica subsp. enterica serovar typhimurium, s9, 48 h; how it was run: as §6
[40] = test system: Salmonella typhimurium; assay: Antimutagenic activity against Salmonella typhimurium TA1535 assessed as inhibition of NaN3-induced mutation at 50 ug/plate preincubated for 30 mins followed by top agar addition and measured after 48 hrs in presence of liver S9 fraction by Ames test relative to control; format: organism-based; conditions: salmonella enterica subsp. enterica serovar typhimurium, s9, 48 h

SMILES | Activity [1] | Activity [2] | Activity [5] | Activity [8] | Activity [9] | Activity [10] | Activity [11] | Activity [13] | Activity [15] | Activity [16] | Activity [18] | Activity [19] | Activity [20] | Activity [21] | Activity [22] | Activity [24] | other results
CNC(=O)C(C)NC(=O)COc1c(C)cccc1C (stereo unspecified) | inactive | inactive | Non-Toxic | inactive | inactive | inactive | Non-Toxic | Non-Toxic | Non-Toxic | inactive | inactive | inactive | Active | inactive | Toxic | inactive | Activity [3]: Non-Toxic; Activity [4]: Non-Toxic; Activity [6]: Non-Toxic; Activity [7]: inactive; Activity [12]: inactive; Activity [14]: Non-Toxic; Activity [17]: Non-Toxic; Activity [23]: inactive
CC[C@@H](CO)NC(=O)COc1c(C)cccc1C | inactive | inactive | Non-Toxic | inactive | inactive | inactive | Non-Toxic | Non-Toxic | Non-Toxic | inactive | inactive | inactive | Active | inactive | Toxic | inactive | inhibition (INH) [25]: 43%; inhibition (INH) [26]: 28%; Activity index [27]: 0.7 to 1.7; inhibition (INH) [28]: 26%; Activity [29]: inactive; inhibition (INH) [30]: 34%; Activity index [31]: 0.7 to 1.7; Activity [32]: inactive; inhibition (INH) [33]: 19%; Activity [34]: Non-Toxic; Activity index [35]: 0.7 to 1.7; inhibition (INH) [36]: 24%; inhibition (INH) [37]: 22%; Activity [38]: Non-Toxic; Activity index [39]: 0.7 to 1.7; inhibition (INH) [40]: 12%
